Values after ≈ are worked out from the molar mass of the structure shown.
How the values were obtained:
[1] = target: T1, Metabotropic glutamate receptor 5 (Homo sapiens, UniProt P41594); assay: Positive allosteric modulation of human mGluR5 expressed in recombinant HEK293 cells by FLIPR assay; type: cell-based
Summary of the method: (§1)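 HEK293 cells recombinantly expressing human mGluR5 were seeded at 2×10^4 cells/well on poly-D-lysine. They were incubated overnight at 37 °C in glutamate/glutamine-free medium, then loaded for 1 h at 37 °C with calcium 5 dye containing 3 U/ml glutamic pyruvic transaminase and 3 mM sodium pyruvate. Calcium flux was read by FLIPR.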

[2] = target: T1, Metabotropic glutamate receptor 5; assay: Negative allosteric modulation of human mGluR5 expressed in recombinant HEK293 cells by FLIPR assay; type: cell-based; summary of the method: as §1
[3] = Solubility of the compound in potassium phosphate buffer after 4 hrs by UPLC analysis; type: physicochemical
Summary of the method: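 DMSO stock of compound (300 μL) was diluted with 2 × 200 μL of 25 mM potassium phosphate buffer. The mixture was shaken on a titer plate shaker for 4 h.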

[4] = tested on: Liver microsomes; assay: Intrinsic clearance in human liver microsomes; type: ADME, Microsome
Summary of the method: (§2)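 Intrinsic clearance was determined by the Obach method. Liver blood flow was taken as 1.5 L/min for human and 20 mL/min for rat. Human values are expressed in L/min and rat values in mL/min.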

[5] = tested on: Liver microsomes; assay: Intrinsic clearance in rat liver microsomes; type: ADME, Microsome; summary of the method: as §2
[6] = Plasma protein binding in human; type: ADME, cell-free; settings: read-out: PPB (converted)
[7] = Plasma protein binding in rat; type: ADME, cell-free; settings: read-out: PPB (converted)
[8] = Ratio of drug level in brain to plasma of rat at 10 mg/kg, po after 1 hr; type: ADME, organism-based; design: dose 10 mg/kg, route oral; settings: brain and plasma, read-out: BPR
Summary of the method: (§3)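 Rats got a single 10 mg/kg oral dose (n = 2 animals). Brain and plasma were sampled at 1 h. Concentrations were measured by HPLC-tandem MS and averaged values reported. Brain/plasma ratio is brain level (ng/g) divided by plasma level (ng/mL).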

[9] = target: T1, Metabotropic glutamate receptor 5; assay: Binding affinity to human mGluR5 expressed in recombinant HEK293 cells by radiolabeled assay; type: cell-based
Target sequence in this assay (P41594 21-1212 limits assumed): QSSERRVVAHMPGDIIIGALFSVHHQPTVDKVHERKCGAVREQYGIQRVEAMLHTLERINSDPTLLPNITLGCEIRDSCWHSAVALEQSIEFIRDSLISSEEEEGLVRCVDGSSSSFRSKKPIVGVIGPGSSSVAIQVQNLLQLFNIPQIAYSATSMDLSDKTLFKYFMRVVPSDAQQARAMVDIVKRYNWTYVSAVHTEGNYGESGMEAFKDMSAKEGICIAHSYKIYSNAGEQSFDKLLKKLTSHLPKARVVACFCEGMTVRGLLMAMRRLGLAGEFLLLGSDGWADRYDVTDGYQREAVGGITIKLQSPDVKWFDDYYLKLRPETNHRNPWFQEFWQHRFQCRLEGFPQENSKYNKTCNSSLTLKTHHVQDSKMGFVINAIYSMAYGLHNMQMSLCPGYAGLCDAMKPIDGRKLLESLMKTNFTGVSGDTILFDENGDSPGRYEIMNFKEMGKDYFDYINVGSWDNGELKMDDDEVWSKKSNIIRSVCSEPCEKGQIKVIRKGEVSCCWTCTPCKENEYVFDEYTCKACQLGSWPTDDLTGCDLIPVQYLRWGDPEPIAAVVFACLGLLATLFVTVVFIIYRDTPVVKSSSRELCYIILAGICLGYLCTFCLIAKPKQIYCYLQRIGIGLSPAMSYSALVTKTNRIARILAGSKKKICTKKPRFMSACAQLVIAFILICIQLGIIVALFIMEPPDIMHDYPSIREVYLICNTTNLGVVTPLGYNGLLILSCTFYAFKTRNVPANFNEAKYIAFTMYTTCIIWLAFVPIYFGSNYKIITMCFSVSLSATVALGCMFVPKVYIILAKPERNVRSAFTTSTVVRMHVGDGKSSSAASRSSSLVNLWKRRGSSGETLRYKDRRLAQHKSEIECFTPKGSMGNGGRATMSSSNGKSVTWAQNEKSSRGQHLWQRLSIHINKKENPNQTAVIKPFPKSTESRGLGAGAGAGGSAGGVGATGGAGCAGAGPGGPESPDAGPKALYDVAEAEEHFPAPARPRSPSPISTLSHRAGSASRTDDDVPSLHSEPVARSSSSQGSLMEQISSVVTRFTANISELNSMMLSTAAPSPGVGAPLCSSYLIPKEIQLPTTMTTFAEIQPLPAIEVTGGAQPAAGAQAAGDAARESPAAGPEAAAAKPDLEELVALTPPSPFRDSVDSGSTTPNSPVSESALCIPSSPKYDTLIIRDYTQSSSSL

[10] = Drug uptake in rat brain at 10 mg/kg, po after 1 hr; type: ADME, organism-based; design: dose 10 mg/kg, route oral; settings: read-out: Drug uptake; summary of the method: as §3
[11] = Plasma concentration in rat at 10 mg/kg, po after 1 hr; type: ADME, organism-based; design: dose 10 mg/kg, route oral; summary of the method: as §3

| Compound | EC50 [1] | Emax [1] | IC50 [2] | inhibition ([2]; concentration not given here) | solubility at 4 h [3] | Activity [1] | CLH [4] | CLH [5] | fraction unbound [6] | fraction unbound [7] | Kp at 1 h [8] | Activity [9] | concentration at 1 h [10] | concentration at 1 h [11] |
| --- | --- | --- | --- | --- | --- | --- | --- | --- | --- | --- | --- | --- | --- | --- |
| O=C(c1ccc(F)cc1)N1CC(c2nc(-c3cccc(Cl)c3)no2)C1 | > 10000 nM | -12% | 4000 nM | 60% | 47 µM (≈ 16.8 µg/mL) | – | – | – | – | – | – | – | – | – |
| CC1CCCCC1C(=O)N1CC(c2nc(-c3cccc(F)c3)no2)C1 (stereo unspecified) | 540 nM | 87% | > 10000 nM | – | 180 µM (≈ 61.8 µg/mL) | 48% | 1.6 L/min | 13 mL/min | 0.034 | 0.055 | – | – | – | – |
| O=C(C1CCC(F)(F)CC1)N1CC(c2nc(-c3cccc(Cl)c3)no2)C1 | 180 nM | 75% | > 10000 nM | – | 130 µM (≈ 49.6 µg/mL) | 3% | 0.9 L/min | 24 mL/min | 0.013 | 0.031 | 1.75 | 3.8 µM | 280 ng/g | 160 ng/mL |
| O=C([C@H]1CC2CCC1C2)N1CC(c2nc(-c3cccc(F)c3)no2)C1 (stereo partly specified) | 72 nM | 140% | – | – | 54 µM (≈ 18.4 µg/mL) | – | 59 L/min | 16 mL/min | 0.007 | 0.008 | 2.33 | – | 84 ng/g | 36 ng/mL |
| Cc1cccc(-c2noc([C@@H]3CCN3C(=O)Cc3ccc(F)cc3)n2)c1 | 1900 nM | 24% | > 10000 nM | – | – | 30% | – | – | – | – | – | – | – | – |

Source: ChEMBL document CHEMBL2150889, “Azetidinyl oxadiazoles as potent mGluR5 positive allosteric modulators” (Bioorg Med Chem Lett, 2012)
